In general, logP refers to a log measure of how a compound divides between an organic and an aqueous phase. The low end stands for lower lipophilicity, the high end for higher lipophilicity. As usually defined, the Inhibition is the drop in the measured response relative to a control, in per cent. One may read the IC50 as the concentration at which inhibition is half-maximal.

The text below walks through data of ChEMBL document CHEMBL1125533, “Novel 1-(pyridylphenyl)-1-phenyl-2-imidazolylethanols with topical antiinflammatory activity” (J Med Chem, 1992).

A short description of series [1]: Partition coefficient (logP). The class given is physicochemical. To be noted: octanol/water. Put shortly: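 log P estimated from reversed-phase HPLC retention time. Calibration curve built from shake-flask octanol/water log P values of eight pyridines. Log RT vs log P was linear.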
Series [2] has as its system Mus musculus. Nature of the series: In vivo inhibitory activity in a phorbol myristyl acetate (PMA) ear edema model at a dose of 100 ug/ear. In kind it is functional. An outline of the steps:
(§1)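 Mouse ear edema, topical: inflammation induced by PMA, A23187 or arachidonic acid on one ear, with the unchallenged ear as control. Mice were killed by cervical dislocation at set times after challenge, and 6 mm punches were weighed. Edema = challenged minus unchallenged punch weight. Percent inhibition = [(C−T)/C]×100 at 100 μg/ear. Duplicate separate experiments, 10 animals per group. Student's t test.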

Series [3] has as its target T1, Polyunsaturated fatty acid 5-lipoxygenase (Rattus norvegicus, UniProt P12527).
T1 sequence (P12527 whole entry): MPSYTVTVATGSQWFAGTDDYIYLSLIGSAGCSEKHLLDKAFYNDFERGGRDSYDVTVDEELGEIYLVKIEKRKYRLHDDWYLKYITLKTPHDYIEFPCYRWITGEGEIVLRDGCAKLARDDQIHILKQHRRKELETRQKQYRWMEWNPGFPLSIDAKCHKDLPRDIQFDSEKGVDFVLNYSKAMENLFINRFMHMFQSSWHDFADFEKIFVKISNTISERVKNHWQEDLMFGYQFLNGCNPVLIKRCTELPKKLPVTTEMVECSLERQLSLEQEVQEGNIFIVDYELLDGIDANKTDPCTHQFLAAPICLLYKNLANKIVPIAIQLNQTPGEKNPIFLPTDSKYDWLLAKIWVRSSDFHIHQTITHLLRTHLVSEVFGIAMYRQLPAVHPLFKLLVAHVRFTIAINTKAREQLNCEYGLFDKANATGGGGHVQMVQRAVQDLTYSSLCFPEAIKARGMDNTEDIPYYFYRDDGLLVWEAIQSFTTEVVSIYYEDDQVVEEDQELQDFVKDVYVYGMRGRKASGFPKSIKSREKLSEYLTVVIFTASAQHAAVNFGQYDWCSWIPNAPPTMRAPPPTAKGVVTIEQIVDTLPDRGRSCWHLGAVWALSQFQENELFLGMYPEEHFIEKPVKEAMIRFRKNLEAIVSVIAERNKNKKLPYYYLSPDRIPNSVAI
Nature of the series: Inhibitory activity against 5-lipoxygenase of RBL-1 cell line. In kind it is cell-based.

Series [4] has as its system Mus musculus. Briefly: In vivo inhibitory activity against A-23187 ear edema at a dose of 100 ug/ear. In kind it is functional. Put shortly: as §1
Series [5] deals with Mus musculus. Briefly: In vivo inhibitory activity against arachidonic acid(AA) ear edema at a dose of 100 ug/ear. In kind it is functional. An outline of the steps:
as §1

The target in a further series is T2, Cyclooxygenase (Bos taurus, UniProt O62664+O62698).
T2 sequence (O62664 whole entry): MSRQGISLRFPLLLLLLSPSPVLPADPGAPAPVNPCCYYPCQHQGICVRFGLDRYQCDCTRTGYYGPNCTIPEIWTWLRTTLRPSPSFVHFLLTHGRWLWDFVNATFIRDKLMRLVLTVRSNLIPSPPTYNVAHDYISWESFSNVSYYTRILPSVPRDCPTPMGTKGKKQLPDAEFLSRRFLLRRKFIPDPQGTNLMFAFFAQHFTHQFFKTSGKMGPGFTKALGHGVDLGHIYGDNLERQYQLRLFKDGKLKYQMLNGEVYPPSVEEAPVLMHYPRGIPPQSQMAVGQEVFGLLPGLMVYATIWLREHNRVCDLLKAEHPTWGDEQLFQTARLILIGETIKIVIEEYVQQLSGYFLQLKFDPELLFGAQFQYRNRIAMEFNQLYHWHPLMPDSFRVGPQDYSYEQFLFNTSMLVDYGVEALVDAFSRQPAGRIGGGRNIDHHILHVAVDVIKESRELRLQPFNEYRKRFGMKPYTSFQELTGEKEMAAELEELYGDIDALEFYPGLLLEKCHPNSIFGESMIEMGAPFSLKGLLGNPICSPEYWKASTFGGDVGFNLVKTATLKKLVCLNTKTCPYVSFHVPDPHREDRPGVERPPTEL
T2 sequence (O62698 whole entry): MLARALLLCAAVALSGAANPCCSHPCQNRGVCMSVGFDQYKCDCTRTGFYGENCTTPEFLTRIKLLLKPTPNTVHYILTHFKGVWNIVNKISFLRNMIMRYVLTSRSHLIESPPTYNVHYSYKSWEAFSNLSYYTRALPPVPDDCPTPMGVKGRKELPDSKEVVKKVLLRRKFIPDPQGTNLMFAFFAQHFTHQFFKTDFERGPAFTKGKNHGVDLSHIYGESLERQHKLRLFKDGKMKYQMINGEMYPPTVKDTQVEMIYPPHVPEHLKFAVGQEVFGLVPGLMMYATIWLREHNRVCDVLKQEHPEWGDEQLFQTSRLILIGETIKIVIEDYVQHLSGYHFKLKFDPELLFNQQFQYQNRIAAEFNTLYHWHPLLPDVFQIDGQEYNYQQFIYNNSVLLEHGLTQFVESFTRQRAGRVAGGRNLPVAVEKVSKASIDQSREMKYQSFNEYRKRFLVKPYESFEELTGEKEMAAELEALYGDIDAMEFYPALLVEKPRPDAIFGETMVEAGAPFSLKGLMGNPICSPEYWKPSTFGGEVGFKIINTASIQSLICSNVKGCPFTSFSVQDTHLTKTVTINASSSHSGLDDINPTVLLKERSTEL
Briefly: Inhibitory activity against Prostaglandin G/H synthase (bovine seminal vesicles). In kind it is protein assay.

Series [6] has as its system Mus musculus. Nature of the series: In vivo inhibitory activity against phorbol myristyl acetate (PMA) ear edema at a dose of 100 ug/ear. In kind it is functional. An outline of the steps: as §1

In turn, `OC(Cn1ccnc1)(c1ccc(F)cc1)c1ccc(Br)cc1` (stereo unspecified) came in with a logP in series [1] of 3.42. In the series with Mus musculus [2], this compound had an Inhibition of 29%.
Taken in the same sequence, the figures for `Oc1ccc(C(O)(Cn2ccnc2)c2ccc(-c3ccncc3)cc2)cc1` (stereo unspecified) were 2.49 and 37%.
With `OC(CN1CCCC1)(c1ccc(F)cc1)c1ccc(-c2ccncc2)cc1` (stereo unspecified), the logP in series [1] was 3.84. This compound also returned an Inhibition in the series on Mus musculus [2] of 24%.
In series [1], `OC(Cn1ccnc1)(c1ccc(F)cc1)c1cccc(-c2cccnc2)c1` (stereo unspecified) showed a logP of 3.22. The same compound displayed an Inhibition in the series on Mus musculus [2] of 64%.
Taken in the same sequence, the figures for `COC(=O)c1ccc(C(O)(Cn2ccnc2)c2ccc(-c3ccncc3)cc2)cc1` (stereo unspecified) were 2.61 and 62%.
In the same order, the values of `OC(Cn1cccn1)(c1ccc(F)cc1)c1ccc(-c2ccncc2)cc1` (stereo unspecified) are 2.14 and 28%.
Taken in the same sequence, the figures for `OC(Cn1cnc2ccccc21)(c1ccc(F)cc1)c1ccc(-c2ccncc2)cc1` (stereo unspecified) were 2.06 and 40%.
In the case of `CC(=O)c1ccc(C(O)(Cn2ccnc2)c2ccc(-c3ccncc3)cc2)cc1` (stereo unspecified), in series [1], the logP was found to be 2.41. In the series on Mus musculus [2], the Inhibition is 78%.
`COc1c(OC)c(OC(C)=O)c2cc(Cl)ccc2c1OC(C)=O` [LONAPALENE]: the figures for the IC50 (in series [3]; against Cyclooxygenase) were 0.74 µM and more than 750 µM, respectively. The ED50 was determined as 32 ug ear-1 with Mus musculus [4] and 103 ug ear-1 with Mus musculus [5]. The Inhibition in the series with Mus musculus [2] was found to be 15%.
On to `OCc1ccc(C(O)(Cn2ccnc2)c2ccc(-c3ccncc3)cc2)cc1` (stereo unspecified), for which the logP in series [1] came to 2.4. Moreover, the Inhibition in the series on Mus musculus [2] was found to be 24%.
Taken in the same sequence, the figures for `OC(Cn1ccnc1)(c1ccc(-c2ccncc2)cc1)c1ccc(F)cc1F` (stereo unspecified) were 2.54 and 73%.
Taken in the same sequence, the figures for `OC(Cn1ccnc1)(c1ccc(F)cc1)c1cccc(-c2ccccn2)c1` (stereo unspecified) were 3.34 and 61%.
In turn, `OC(Cn1ccnc1)(c1ccccc1)c1ccc(Br)cc1` (stereo unspecified) registered a logP in series [1] of 3.35. The compound also returned an Inhibition in the series with Mus musculus [2] of 37%.
For the compound `OC(Cn1ccnc1)(c1ccc(F)cc1)c1ccccc1-c1cccnc1` (stereo unspecified), the logP in series [1] was 3.26. In the series with Mus musculus [2], the Inhibition is on record as 62%.
Consider `COc1ccc2c(c1)c(CC(=O)O)c(C)n2C(=O)c1ccc(Cl)cc1` [INDOMETHACIN], for which the IC50 in series [3] is more than 25 µM. The ED50 in the series with Mus musculus [4] turned out to be 254 ug ear-1; in the series with Mus musculus [5] it was 902 ug ear-1. The compound further yielded an Inhibition in the series on Mus musculus [2] of 10%.
`OC(Cn1ccnc1)(c1ccc(Br)cc1)c1ccccc1Cl` (stereo unspecified) came in with a logP in series [1] of 3.87. The same compound returned an Inhibition in the series with Mus musculus [2] of 26%.
Compound `O=Cc1ccc(C(O)(Cn2ccnc2)c2ccc(-c3ccncc3)cc2)cc1` (stereo unspecified) returned a log partition coefficient (logP) in series [1] of 2.38. The same compound returned an Inhibition in the series on Mus musculus [2] of 67%.
In the same order, the values of `Cc1ccc(C(O)(Cn2ccnc2)c2ccc(Br)cc2)cc1` (stereo unspecified) are 3.55 and 18%.
In the same order, the values of `OC(Cn1ccnc1)(c1ccc(-c2cccnc2)cc1)c1ccc(F)cc1F` (stereo unspecified) are 3.31 and 52%.
Regarding `OC(Cn1ccnc1)(c1ccccc1)c1ccc(-c2ccncc2)cc1` (stereo unspecified), in series [1], the logP turned out to be 2.29. In the series on Mus musculus [2], this compound had an Inhibition of 69%.
For `OC(Cn1cncn1)(c1ccc(F)cc1)c1ccc(-c2ccncc2)cc1` (stereo unspecified), in series [1], the logP stood at 1.67. In the series with Mus musculus [2], this compound had an Inhibition of 53%.
In the same order, the values of `COC(C)(OC)c1ccc(C(O)(Cn2ccnc2)c2ccc(-c3ccncc3)cc2)cc1` (stereo unspecified) are 3.45 and 61%.
In the same order, the values of `OC(Cn1ccnc1)(c1ccc(F)cc1)c1ccc(-c2ccccn2)cc1` (stereo unspecified) are 3.58 and 63%.
As to `OC(Cn1ccnc1)(c1ccc(-c2ccccc2)cc1)c1ccc(-c2ccncc2)cc1` (stereo unspecified), in series [1], the logP came to 3.86. For the same compound, the Inhibition with Mus musculus [2] was 49%.
Take `OC(Cn1ccnc1)(c1ccc(F)cc1)c1cccc(-c2ccncc2)c1` (stereo unspecified): the logP in series [1] turned out to be 2.91. The compound further showed an Inhibition in the series with Mus musculus [2] of 74%.
In the same order, the values of `OC(Cn1ccnc1)(c1cccc(Br)c1)c1ccc(F)cc1F` (stereo unspecified) are 3.6 and 42%.
Taken in the same sequence, the figures for `OC(Cn1ccnc1)(c1ccc(F)cc1)c1ccccc1-c1ccncc1` (stereo unspecified) were 2.51 and 86%.
Taken in the same sequence, the figures for `OC(Cn1cccc1)(c1ccc(F)cc1)c1ccc(-c2ccncc2)cc1` (stereo unspecified) were 2.35 and 58%.
Turning to `Oc1c(Cc2ccccc2)ccc2ccccc12`, the results for the ED50 with Mus musculus [4], in the series on Mus musculus [5] and with Mus musculus [6] were 5 ug ear-1, 7 ug ear-1 and 764 ug ear-1, respectively. Also, the IC50 at Cyclooxygenase is more than 750 µM.
`OC(CCc1ncc[nH]1)(c1ccc(F)cc1)c1ccc(F)cc1` yielded a logP in series [1] of 3.13. In addition, the Inhibition in the series with Mus musculus [2] was 52%.
In the same order, the values of `OC(CN1CCOCC1)(c1ccc(F)cc1)c1ccc(-c2ccncc2)cc1` (stereo unspecified) are 2.82 and 41%.
On to `OC(Cn1ccnc1)(c1ccc(-c2ccncc2)cc1)c1ccccc1Cl` (stereo unspecified), for which the logP in series [1] is 3.37. Also, the Inhibition in the series on Mus musculus [2] came out at 41%.
In series [1], `OC(Cn1ccnc1)(c1ccc(Br)cc1)c1ccc(F)cc1F` (stereo unspecified) had a logP of 3.44. In the series with Mus musculus [2], this compound came in with an Inhibition of 22%.
In series [1], `OC(Cn1ccnc1)(c1ccc(F)cc1)c1ccc(F)cc1` showed a logP of 2.95. The compound also came in with an Inhibition with Mus musculus [2] of 50%.
Taken in the same sequence, the figures for `OC(Cn1ccnc1)(c1ccc(-c2ccccn2)cc1)c1ccc(F)cc1F` (stereo unspecified) were 3.65 and 51%.
In the same order, the values of `OC(Cn1ccnc1)(c1ccc(F)cc1)c1cccc(Br)c1` (stereo unspecified) are 3.3 and 38%.
In the same order, the values of `OC(Cn1ccnc1)(c1ccc(Cl)cc1)c1ccc(-c2ccncc2)cc1` (stereo unspecified) are 3.27 and 58%.
`CN(C)c1ccc(C(O)(Cn2ccnc2)c2ccc(-c3ccncc3)cc2)cc1` (stereo unspecified): the log partition coefficient (logP) in series [1] amounted to 3.29. This compound yielded an Inhibition with Mus musculus [2] of 34%.
Compound `OC(Cn1ccnc1)(c1ccc(-c2ccncc2)cc1)c1ccc(C(F)(F)F)cc1` (stereo unspecified) had a logP in series [1] of 3.11. Besides, the Inhibition in the series on Mus musculus [2] stood at 58%.
`COc1ccc(C(O)(Cn2ccnc2)c2ccc(-c3ccncc3)cc2)cc1` (stereo unspecified) displayed a logP in series [1] of 3.55. The compound further yielded an Inhibition in the series on Mus musculus [2] of 74%.
Compound `OC(Cn1ccnc1)(c1ccc(F)cc1)c1ccc(-c2ccccc2)cc1` (stereo unspecified) gave a logP in series [1] of 4.23. In addition, the Inhibition in the series with Mus musculus [2] was determined as 25%.
Compound `COc1ccc(C(O)(Cn2ccnc2)c2ccc(Br)cc2)cc1` (stereo unspecified) had a logP in series [1] of 4.02. Also, the Inhibition in the series on Mus musculus [2] is given as 31%.
